The series relates to MS2 coat protein. The experiment in a line: apparent Kd, MS2 coat protein; higher = weaker binding; RNA-MaP array; FMN 200 µM where present. The procedure, abridged: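 The titrant was SNAP-549-labelled MS2 coat protein, run from 0.7 or 1.5 nM in doubling steps to 3 µM. It was applied to designs transcribed by stalled E. coli RNA polymerase on Illumina sequencing-chip clusters, without ligand first and then with constant ligand, in 100 mM Tris-HCl pH 7.5, 80 mM KCl, 4 mM MgCl2, BSA, DTT, yeast tRNA and Tween-20. The apparent Kd is the median of filtered per-cluster binding-curve fits, with green signal normalised to red-channel RNA signal and control-cluster median Fmax.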

The mark [1] stands for this setting: designed as: OFF switch for flavin mononucleotide, no ligand.
Setting [2] is: ligand present: flavin mononucleotide, designed as: OFF switch for flavin mononucleotide.
Setting [3] is: designed as: ON switch for flavin mononucleotide, no ligand.
[4] abbreviates: ligand present: flavin mononucleotide, designed as: ON switch for flavin mononucleotide.

The apparent Kd is the concentration giving half-maximal binding under the conditions of the assay.

Consider “UCCGAGUGAGGAUAUUGGAGUUGGUGCACUGCACAUAGGGUUAAGAAGGCACAUGAGGAUCACCCAUGUUACGU”, for which the “apparent Kd” value worked out at 41.3 nM under setting [1] and 40.9 nM under setting [2].

For the sequence “CUUUUGUGAGGAUAUCAGUAGUAAUACAAUAGUAUUACUACUGAGAAGGCACAUGAGGAUCACCCAUGUUCCUC”, the “apparent Kd” value under setting [1] worked out at 45 nM and the “apparent Kd” value under setting [2] turned out to be 162 nM.

Take “AGAAACUACGAGAAGGACAUGUAAAAUGCCGCAAACAUGAGGAUCACCCAUGUAGGAUAUCGUAGUUUCAGGAUCGUGAGAUCA”: the “apparent Kd” value is 6.59 nM under setting [1] and 18.1 nM under setting [2].

“UGAUCGAGAGAUCUUAGAUUCUGGUAGGAUAUACAUAAUGUAAUAUAGACAUGAGGAUCACCCAUGUAGAAGGACUAGAGUCUA”: the “apparent Kd” value under setting [1] was found to be 8.49 nM and the “apparent Kd” value under setting [2] amounted to 24.3 nM.

For the sequence “GUUAAACAUGAGGAUCACCCAUGUCAAUGUAGUCGAGGAUAUGGGCAGCUGUGAGGCGUACUAGAAGGCGAAAAGG”, the “apparent Kd” value reads like this: under setting [3], 270 nM; under setting [4], 57.5 nM.

As to “AACAGUACAGGAUAUACAUGAGGAUCACCCAUGUGAGCGUUAAGUGCCGUAGCACAAAGUAGAAGGGUACUGGA”, the “apparent Kd” value reads like this: under setting [1], 29.9 nM; under setting [2], 92.5 nM.

In the case of “CCGGACAUUCGGACAUGAGGAUCACCCAUGUAGGCGGAUUCACAGGAUAUAAGUUCGUCCGAGACUUAGAAGGGUGGCUUCCGA”, the “apparent Kd” value under setting [3] was 119 nM and the “apparent Kd” value under setting [4] was determined as 54.6 nM.

Regarding “CAAAAGCUAGGAUAUGCCAAUUGUUCCUUAAGUCAAAAUAAACAUGAGGAUCACCCAUGUAGAAGGAGCCCAAC”, the “apparent Kd” value reads like this: under setting [1], 35.9 nM; under setting [2], 19.8 nM.

Regarding “GGAGCACACAUUAACAUGAGGAUCACCCAUGUCAAUAGACAUGAGGAUAUGGAUCCGAAAAGGAUCCAGAAGGCAUGGUGCUCC”, the “apparent Kd” value was determined as 130 nM under setting [3] and 10 nM under setting [4].

Turning to “AUCCCGCGAGGAUAUACAUGAGGAUCACCCAUGUAGGUUCUGGAUGGGCGAAAUUUGUGUAGAAGGCGCACCAA”, the “apparent Kd” value is, setting by setting: under setting [1], 33.4 nM; under setting [2], 26.1 nM.

As for “GAGCGAAAGCUCAAUGUCGAUAGCAGAAGGACAUGAAAACAUGAAAUAACAUGAGGAUCACCCAUGUAGGAUAUGCUAUCGACU”, the “apparent Kd” value came to 17.9 nM under setting [1] and 279 nM under setting [2].

In the case of “GCUGCAUAGGCAGGAUAUGCAAUAAUUCGAAUAGAAUAUAACGAAUUAACAUGAGGAUCACCCAUGUAGAAGGGCCUGUGCAGU”, the “apparent Kd” value reads like this: under setting [1], 5.76 nM; under setting [2], 5.58 nM.

In the case of “CUGAGGUCAGGAUAUGCAUGGCGGGACUUGCGUCGUGGCGUGCAGAAGGGACAUGAGGAUCACCCAUGUGGAGG”, the “apparent Kd” value by setting is: under setting [1], 147 nM; under setting [2], 206 nM.

With “UCCCGUGUGGAAGGAUAUAGGACGAGGUGGGACAUGAGGAUCACCCAUGUGCUAGAAGGUCCGCAGCCGAUUGGCUUUUACGUG”, the “apparent Kd” value under setting [1] was found to be 9.2 nM and the “apparent Kd” value under setting [2] is 28.1 nM.

Turning to “GGAGAACAUGAGGAUCACCCAUGUGGAUGGGCGCUAGGAUAUGCGGGAGGGUGAAGAGAAGCAGAAGGAGUGGAUA”, the “apparent Kd” value under setting [3] is 77.6 nM and the “apparent Kd” value under setting [4] came to 76.1 nM.

As for “UACAAUCUAUCUGAGGAUAUCAUGAAAAAAACAUGAGGAUCACCCAUGUGCAGGAAAACUGCAUAUGAGAAGGCAGAUAGAUUGU”, the “apparent Kd” value runs as follows: under setting [3], 770 nM; under setting [4], 25.7 nM.

On to “UAGAAGUCAGGAUAUGCUGCUCGUCACUUGCGUGAUGAGUAGCAGAAGGGACAUGAGGAUCACCCAUGUAAAGG”, for which the “apparent Kd” value reads like this: under setting [1], 208 nM; under setting [2], 424 nM.

On to “CUGUUCUGUGUAGGAUAUGCAUAUUCCCAUUAUGCAGAAGGACAUGAGGAUCACCCAUGUAUGUUAUUAUCAUGUGUUACAUGC”, for which the “apparent Kd” value under setting [1] worked out at 37.6 nM and the “apparent Kd” value under setting [2] was found to be 146 nM.

Turning to “AGGUAGUCAGGAUAUUAGUGGUAGAGGGAUAACUUUAUUGUUGAGAAGGGACAUGAGGAUCACCCAUGUUUUGU”, the “apparent Kd” value is, setting by setting: under setting [1], 26.3 nM; under setting [2], 32.5 nM.

As to “GACCUACAUGAGGAUCACCCAUGUGAGGAUAUAUUGUUAUUUUUAAUAUUUUUUAGUGGUAGAAGGCGCGUGAU”, the “apparent Kd” value was 18.4 nM under setting [1] and 17.3 nM under setting [2].

As for “ACAUGAGGAUCACCCAUGUAUUCAUAGGAUAUACAACAUGAGUUUCAUUCAUGUAAACAUGUAUUGUAGAAGGAUGUUACAUGU”, the “apparent Kd” value under setting [1] was determined as 13.6 nM and the “apparent Kd” value under setting [2] amounted to 15 nM.

“AGAUAACAUGUAGGAUAUCGAGGCCUGAGGCCUCGAGAAGGACAUGAGGAUCACCCAUGUAGUUGUACCAUGGAAUCACGCACU”: the “apparent Kd” value by setting is: under setting [1], 340 nM; under setting [2], 645 nM.

On to “GGAUAGGACAGAGGAUAUACGGAUAGGAUCUACUAUCCUCCUUAAAUAACAUGAGGAUCACCCAUGUAGAAGGCUGUCCUAUCG”, for which the “apparent Kd” value was determined as 16.9 nM under setting [1] and 40.5 nM under setting [2].

“UCAUGAUGGAAGAAGGGAGUCGUGCAUGACAACUCAGGAUAUUUCACAUGAGGAUCACCCAUGUCGAAGUAACAAUGUUGAUCA”: the “apparent Kd” value under setting [1] was 16.2 nM and the “apparent Kd” value under setting [2] came to 56.6 nM.

As for “CGUACUGAAGUGAGGAUAUUGUCUCGGAUACGAAACAAGAAGGCACAUGAGGAUCACCCAUGUUGACAGUACGA”, the “apparent Kd” value by setting is: under setting [1], 15.8 nM; under setting [2], 13.1 nM.

As to “UGUCGGAGCAGAGGAUAUUACAUGAGGAUCACCCAUGUAUGAACCAAUAGCUGGAAACAGCAAUGUAAGAAGGCUACUCCGACA”, the “apparent Kd” value runs as follows: under setting [1], 5.41 nM; under setting [2], 31.4 nM.

As for “CUCAGCUCGUCAGGAUAUACGUCACUGCUUCGGCAGUGUGGUAAGAUCACAUGAGGAUCACCCAUGUAGAAGGGACGAGCUGAA”, the “apparent Kd” value under setting [1] worked out at 12.8 nM and the “apparent Kd” value under setting [2] was determined as 266 nM.

On to “UGUUUUUAUGUAAGGAUAUGGGUUUGGUUGCGGGCUUAGAAGGUACAUGAGGAUCACCCAUGUAUUUUGUGCAU”, for which the “apparent Kd” value reads like this: under setting [1], 31.6 nM; under setting [2], 35.5 nM.

Take “GGAUUUUACUAGUUUUCUAAACAUGAGGAUCACCCAUGUUUUUAGGAUAUCAGCGUGAAACACGCUGAGAAGGAAGAACAAUCC”: the “apparent Kd” value by setting is: under setting [1], 15.7 nM; under setting [2], 18.2 nM.

“UCUCGAUGUGUAGGAUAUCUGAUCACUAUGACAAGAGAAGGGCACAUGAGGAUCACCCAUGUGGAGGACCACUGGUUCAGAUUA”: the “apparent Kd” value under setting [1] was 35.8 nM and the “apparent Kd” value under setting [2] is 64.9 nM.

Regarding “UGGUACUAGGGAGGAUAUGGGAAGAUACAUGAGGAUCACCCAUGUUUAAGAAUGCCGAGAGGCAACUAGAAGGCCCUAGUGCCU”, the “apparent Kd” value under setting [3] was found to be 432 nM and the “apparent Kd” value under setting [4] was found to be 19.2 nM.

As to “AGGAUGUUAGGAUAUCGGAUAUGCUGGAGGAGGUGGAUUUACGAGAAGGAACAUGAGGAUCACCCAUGUUGGAG”, the “apparent Kd” value is, setting by setting: under setting [1], 22.5 nM; under setting [2], 25.1 nM.

With “AAGAAGUCAGGAUAUGCUAAAGAAAUAAAAAGAAAGAAAGAACAUGAGGAUCACCCAUGUAGAAGGGACAAGAA”, the “apparent Kd” value runs as follows: under setting [1], 42.9 nM; under setting [2], 40.6 nM.

For the sequence “GUUAUUGACAAGAAGGCAAACAUGAGGAUCACCCAUGUUCUACAUGGAUAUUGAGGAUAUUGCCAAUACAUGAGGAUCACCCAG”, the “apparent Kd” value under setting [1] came to 63 nM and the “apparent Kd” value under setting [2] came out at 68.8 nM.

“AACAUGUCAGGAUAUGCAACAGGAGACUGACACGCGAGUGAGCAGAAGGGACAUGAGGAUCACCCAUGUUCAAA”: the “apparent Kd” value under setting [1] is 19.1 nM and the “apparent Kd” value under setting [2] amounted to 17.4 nM.

For “AAUAUGAGCUGGAAUAUAAACCUGACAUGAGGAUCACCCAUGUAGGAUAUCAGCACGAUAAGUGCUGAGAAGGACAACCAGCUC”, the “apparent Kd” value was determined as 14 nM under setting [1] and 14.5 nM under setting [2].

As to “AAACACGGACAUGAGGAUCACCCAUGUGGCGAAAGCCUUGGGAGAAGGCCGAUUGCAAAGCAAUCGGAGGAUAUCCAUACCGUG”, the “apparent Kd” value was determined as 17.8 nM under setting [3] and 6.03 nM under setting [4].

For the sequence “CACAUUUUAACAGGAUAUGUAUGGUUGCUUAUUAUUGCAUAUUCAAUUAUUACAGAAGGGUUAUACAUGAGGAUCACCCAUGUG”, the “apparent Kd” value runs as follows: under setting [3], 21 nM; under setting [4], 15.5 nM.

As for “CAUUUACAUGAGGAUCACCCAUGUGAGGAUAUGGAAUGGUUCAUUGUCUGACCUCCUUCUAGAAGGCACAUCUC”, the “apparent Kd” value under setting [1] worked out at 29.6 nM and the “apparent Kd” value under setting [2] stood at 30.5 nM.

For “AUACCUUAUGAGAAGGCGGUCAUGAAACAUGAUCGAGGAUAUCAUGUAAACAUGAGGAUCACCCAUGUAUGGGUAUUAUGGUAC”, the “apparent Kd” value is, setting by setting: under setting [3], 38.2 nM; under setting [4], 10.2 nM.

With “CCACGGUAUGUAGGAUAUGCAUAGCAUUGCUAUGCAGAAGGACAUGAGGAUCACCCAUGUAUGUAUUCCAUACUAAUCCCGUGC”, the “apparent Kd” value by setting is: under setting [1], 6.42 nM; under setting [2], 6.37 nM.

With “GAUCGACCUGAGAAGGCACAUGAGGAUCACCCAUGUUGAACCAUACAUGCCACAAAGUGGCAAUGUGAGGAUAUCAGGUCGAUC”, the “apparent Kd” value under setting [1] came out at 6.54 nM and the “apparent Kd” value under setting [2] was 12.1 nM.

As for “CCUCGACAUGAGGAUCACCCAUGUAAGGAUAUUCUAGGACGUGUUUUUCGUAGCUUUAGAAGAAGGUGCAGGUU”, the “apparent Kd” value turned out to be 49.5 nM under setting [1] and 175 nM under setting [2].

As to “UUGUUCUGAGGAUAUACAUGAGGAUCACCCAUGUGUUUCAGCUAGGAGACUAGCGAAAGUAGAAGGCUGUUCUC”, the “apparent Kd” value was 16.7 nM under setting [1] and 17.9 nM under setting [2].

On to “UCAUUUUUACAAGGAUAUCAAUAUAAUAUAAUAGCUACAUGAGGAUCACCCAUGUUUUAGCGUGGUGAGAAGGUGUAUUGUCGG”, for which the “apparent Kd” value is, setting by setting: under setting [3], 89.5 nM; under setting [4], 63 nM.

Consider “CCCUCGCGAGGAUAUGCAUCCUCCCUCAUUUCUUUCACUACACAUGAGGAUCACCCAUGUAGAAGGCGCUCUCC”, for which the “apparent Kd” value is, setting by setting: under setting [1], 49.9 nM; under setting [2], 38.6 nM.

“UAGAUUAGAAGUUAACAUGAGGAUCACCCAUGUAUUGGAACAGAGGAUAUGCAUGUUUGAUAGUAGCAGAAGGCUGAAGGUGGA”: the “apparent Kd” value turned out to be 98.1 nM under setting [3] and 104 nM under setting [4].

“CCGAAUGUCACAGGAUAUGGUCCGGGCACGCGACCAGAAGGGUGAUCUUACAUGAGGAUCACCCAUGUAUAGGCGUUAGGCUAC”: the “apparent Kd” value reads like this: under setting [3], 32.9 nM; under setting [4], 442 nM.

These data come from the EternaBench riboswitch data.
